Laboratory results taken from PubChem BioAssay.
Calls of active or inactive are those of the source.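 How the source made its calls: active means growth inhibition above 25% in both replicates, a cutoff set 3 SD above the mean; inconclusive means above 25% in only one replicate; inactive means the rest.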

Assay: S. cerevisiae growth inhibition in permissive medium (OD615), pilot counter-assay for S. cerevisiae lifespan shortening project, permissive growth control (AID 705)
Conditions: OD615, 24 h, at 10 µM, active compounds read high
Summary of the method: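 assay system = Saccharomyces cerevisiae strain carrying genetically modified DeaD replicative-lifespan system | technique = absorbance (optical density) at 615 nm | buffer or medium = permissive raffinose/galactose medium | timing = cells pre-grown 4 h, then 24 h compound exposure, 30 °C humidified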

**Q.** Which growth inhibition does the source give for `OC12CCCCC1C(c1ccccc1)NCC2` (stereo not given) here?
**A.** -3.8% (inactive)

**Q.** For `c1ccc2sc(C3CCCNC3)nc2c1` (stereo not given), which growth inhibition is on record?
**A.** -10.6% (inactive)

**Q.** Which growth inhibition does the source give for `O=c1cccc2n1CC1CC2CN(c2ncnc3c2cnn3-c2ccccc2)C1` (stereo not given) here?
**A.** -14.6% (inactive)

**Q.** Which growth inhibition does the source give for `Nc1ccc(S(=O)(=O)N2CC3CC(C2)c2cccc(=O)n2C3)cc1` (stereo not given) here?
**A.** 1.94% (inactive)

**Q.** Which growth inhibition does the source give for `CC12CN3CC(C)(CN(C1)C3c1ccco1)C2=O` (stereo not given) here?
**A.** -8.88% (inactive)

**Q.** For `CC1=CC(=C2C(=O)NC(=O)NC2=O)C=C(C(F)(F)F)N1C(C)C`, which growth inhibition is on record?
**A.** -13.5% (inactive)

**Q.** For `O=C(CN1CC(c2ccccc2)CC1=O)Nc1ccc(F)cc1` (stereo not given), which growth inhibition is on record?
**A.** -15.6% (inactive)

**Q.** Which growth inhibition does the source give for `CCCCCP(=O)(O)c1ccccc1` here?
**A.** -5.12% (inactive)

**Q.** For `CCOC(=O)C1CCN(/C=C2/C(=O)NC(=O)N(c3ccc(OCC)cc3)C2=O)CC1`, which growth inhibition is on record?
**A.** -11.5% (inactive)

**Q.** With `c1cncc(C2CCCCN2Cc2ccc3c(c2)OCO3)c1` (stereo not given) as the compound, how does the growth inhibition read?
**A.** -6.18% (inactive)

**Q.** Which growth inhibition does the source give for `CC1(C)CN=C(Nc2ccc(F)c(F)c2)S1` here?
**A.** -7.04% (inactive)

**Q.** For `CCCCCCOc1ccc(CN2CCN(CCO)CC2)cc1`, which growth inhibition is on record?
**A.** -16.7% (inactive)

**Q.** With `COc1cc(CN2CC3CC(C2)c2cccc(=O)n2C3)cc(OC)c1OC` (stereo not given) as the compound, how does the growth inhibition read?
**A.** -11.8% (inactive)

**Q.** For `O=C(c1ccc2c(c1)OCO2)N1CCC2(CC1)OCCO2`, which growth inhibition is on record?
**A.** -5.96% (inactive)

**Q.** With `CN1CSC(=S)N(C)C1` as the compound, how does the growth inhibition read?
**A.** 51.5% (active)

**Q.** With `O=C1CC(N2CC=C(c3ccccc3)CC2)C(=O)N1c1ccc(F)cc1` (stereo not given) as the compound, how does the growth inhibition read?
**A.** -7.4% (inactive)

**Q.** With `Cc1ccc2occ(CN3CC4CC(C3)c3cccc(=O)n3C4)c(=O)c2c1` (stereo not given) as the compound, how does the growth inhibition read?
**A.** -16.2% (inactive)

**Q.** Which growth inhibition does the source give for `Cn1c(O)c(C=Nc2ccc(Cl)cc2)c(=O)n(C)c1=O` here?
**A.** -7.12% (inactive)

**Q.** With `O=c1c2ccccc2nc(-c2ccco2)n1-c1ccncc1` as the compound, how does the growth inhibition read?
**A.** -1.4% (inactive)

**Q.** Which growth inhibition does the source give for `CC1(C)C(c2ccccc2)=NC(c2cccnc2)=[N+]1[O-]` here?
**A.** -4.62% (inactive)

**Q.** For `COc1cccc(OCC(=O)N2CCN(C)CC2)c1`, which growth inhibition is on record?
**A.** 5.64% (inactive)

**Q.** With `Cc1ccc2c(c1)C1CN(C)CCC1N2C(=O)c1ccco1` (stereo not given) as the compound, how does the growth inhibition read?
**A.** -2.01% (inactive)

**Q.** With `C=Cn1ccnc1P(=S)(c1c(C)nn(-c2ccccc2)c1C)c1nccn1C=C` as the compound, how does the growth inhibition read?
**A.** 0.15% (inactive)

**Q.** Which growth inhibition does the source give for `O=C(NC1(C(F)(F)F)Oc2ccccc2O1)N1CCC2(CC1)OCCO2` here?
**A.** -4.29% (inactive)

**Q.** Which growth inhibition does the source give for `NC(=O)CN1CC(c2ccccc2)CC1=O` (stereo not given) here?
**A.** -5.56% (inactive)

**Q.** With `O=c1cccc2n1CC1CC2CN(Cc2ccc3c(c2)OCO3)C1` (stereo not given) as the compound, how does the growth inhibition read?
**A.** -5.27% (inactive)

**Q.** Which growth inhibition does the source give for `O=C(Nc1ccccc1OC(=O)N1CCCCC1)N1CCCCC1` here?
**A.** -8.28% (inactive)

**Q.** For `COC(=O)c1ccc(CN2CCN(Cc3ccccc3)CC2)cc1`, which growth inhibition is on record?
**A.** -18.9% (inactive)

**Q.** With `Cc1cc(OCC(=O)OC(C)(C)C)c2c3c(c(=O)oc2c1)CCC3` as the compound, how does the growth inhibition read?
**A.** -8.29% (inactive)

**Q.** Which growth inhibition does the source give for `O=C(CN1CCOCC1)c1ccc2cc[nH]c2c1` here?
**A.** -10.7% (inactive)

**Q.** Which growth inhibition does the source give for `CN1CC=C(c2c[nH]c3ccccc23)CC1` here?
**A.** 0.43% (inactive)

**Q.** With `C=Cn1ccnc1P(=S)(c1ccn(C)c1)c1nccn1C=C` as the compound, how does the growth inhibition read?
**A.** -2.8% (inactive)

**Q.** For `C=Cn1ccnc1P(=S)(c1cc(N(CC)CC)ns1)c1nccn1C=C`, which growth inhibition is on record?
**A.** -0.585% (inactive)

**Q.** For `CC(C)NS(=O)(=O)c1ccc(OCC(=O)N2CCN(C)CC2)cc1`, which growth inhibition is on record?
**A.** -11.8% (inactive)

**Q.** For `CCOC(=O)C1SC2(C(F)(F)C(F)F)CC1(O)c1c(c(OC)c3occc3c1OC)O2` (stereo not given), which growth inhibition is on record?
**A.** -4.93% (inactive)

**Q.** With `COc1cc2c(cc1OC)-c1c(OC)c(OC)cc3c1C(C2)N(C)CC3` (stereo not given) as the compound, how does the growth inhibition read?
**A.** -13.1% (inactive)

**Q.** For `C=Cn1ccnc1P(=S)(c1nccn1C=C)C1CCCCC1`, which growth inhibition is on record?
**A.** 0.2% (inactive)

**Q.** Which growth inhibition does the source give for `CN1C(=O)C(Cc2cccs2)C(=O)N(C)C1=O` here?
**A.** -5.75% (inactive)

**Q.** Which growth inhibition does the source give for `CN(C)C(=O)Oc1ccc(C(=O)c2ccccc2)cc1` here?
**A.** -2.66% (inactive)

**Q.** For `O/N=C/c1c[nH]c2ccccc12`, which growth inhibition is on record?
**A.** 4.87% (inactive)
